APP 5'UTR act: activators of APP 5'UTR luciferase reporter, primary screen, SH-SY5Y cells. SH-SY5Y APP 5'UTR luciferase reporter, luminescence; zero percent = DMSO vehicle wells. activation, % at 2 µM. 190,000 tested, 1% active. AID 1276, 2008;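 active = activation above a set limit, based on mean plus 3 SD of controls, cut at about 140% in these data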
NF-kB neuron act: activators of NF-kB expression in neurons, primary screen, cell-based, HTS. 190,000 tested, 1.6% active. human neuronal cells, NF-kB reporter expression; hits give high values. fold change at 12.5 µM; in the data active = fold change above about 3.3
STAT3 activator: IL-6 driven STAT3 reporter potentiators, primary screen, U3A cells, luciferase, luminescence, MLSCN library | IL-6 STAT3-luciferase reporter; 100% = signal with IL-6 EC80 alone | activation (% of control), % at 5.6 µM | 190,000 tested, 0.91% active | AID 871, 2007;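 active = activation above the screen-wide mean of compound activation plus 3 SD, cut at about 130% in these data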;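 note: 0% = background luminescence of wells with medium and substrate only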
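Test system: STAT3-luciferase reporter U3A cells; Detection: reporter luminescence signal; Times: 1 h compound pre-exposure, 6 h IL-6 stimulation, 37 °C; Benchmarks: IL-6-only high control; Also added: IL-6 stimulus at 33 ng/mL final.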
STAT1 act: STAT1 signaling activators, primary screen, cell-based, HTS, luciferase reporter; NIH 3T3 STAT1-luciferase reporter, IFN-gamma, luminescence; 100% = IFN-gamma alone, no compound; activation (% of control), % at 5.5 µM; 200,000 tested, 2.6% active; AID 932, 2007;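 active = activation above the screen-wide mean activation plus 3 SD, cut at about 130% in these data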;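 note: raw ratio to IFN-gamma control signal so 100% means no change and 0% no light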
STAT3 inh: IL-6 driven STAT3 reporter inhibitors, primary screen, U3A cells, luciferase, luminescence, MLSCN library; IL-6 STAT3-luciferase reporter; host cell line lacks STAT1; inhibition, % at 5.5 µM; 190,000 tested, 0.89% active;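 active = inhibition above the mean inhibition across all screened compounds plus 3 SD, cut at about 44% in these data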;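 note: 0% = DMSO only wells and 100% = 100 µM nifuroxazide control wells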
STAT1 blocker: STAT1 signaling inhibitors, primary screen, cell-based, HTS, luciferase reporter | AID 920, 2007 | inhibition, % at 5.5 µM | 200,000 tested, 0.35% active | NIH 3T3 STAT1-luciferase reporter, IFN-gamma, luminescence;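 active = inhibition above a set limit, the mean inhibition across all tested compounds plus 3 SD, cut at about 34% in these data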;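 note: 0% = IFN-gamma with DMSO and 100% = IFN-gamma with 300 µM nifuroxazide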
An asterisk follows results filed as active; . = not tested or not shown. A selection: hits, their analogues and other compounds. The true share with any hit is near 5.1%.

SMILES	APP 5'UTR act	NF-kB neuron act	STAT3 activator	STAT1 act	STAT3 inh	STAT1 blocker
Cc1ccc(C(=O)CCNc2ccccc2)o1	-4	1.1	101	140*	-2	-43
Cc1cc(C)n(CC(O)COc2ccccc2)n1 (stereo not drawn)	-11	1.3	83	102	23	-3
Fc1ccccc1CSc1ccc(-c2ccco2)nn1	64	4.9*	89	125	16	-28
COc1ccc(NC(=O)COc2ccc(C(=O)OCC(=O)N(C(C)C)C(C)C)cc2OC)cc1	-13	1	100	92	8	9
COc1cc(C(=O)N/N=C/c2sc(N3CCOCC3)nc2-c2ccccc2)cc(OC)c1OC	-17	1	100	98	7	1
CSc1ccc(/C=C(\C#N)C(=O)Nc2cccc(C)c2)cc1	12	1.6	100	96	5	5
c1ccc(Sc2cnc3ccccc3n2)cc1	38	1.6	110	134*	-12	-36
Nc1nnc(CC(=O)N/N=C/c2cccc(OCCOc3ccccc3)c2)s1	90	1.5	111	129*	-8	-31
COc1ccc(NC(=O)/C(Cl)=C(/Cl)S(=O)(=O)Cc2ccc(C)cc2)cn1	-86	0.17	111	133*	-7	-37
Cc1occc1C(=O)N=Nc1c(O)n(C)c2ccccc12	112	3	121	149*	-25	-55
O=c1[nH]c(/C=C2\C=Nc3ccccc32)c(O)n1Cc1ccccc1F	-63	6.9*	94	97	11	2
CC(C)(C)c1ccc(C(=O)Nc2ccc(NC(=O)c3ccco3)cc2)cc1	10	1.4	98	103	6	-3
Cn1c(Cl)cnc1C1CC(=O)c2cc(Cl)ccc2O1 (stereo not drawn)	-27	4.7*	103	103	4	-3
CC(C)NC(=O)CN1CCN(Cc2nc(C(c3ccccc3)c3ccccc3)no2)CC1	1	1.1	105	110	-1	-13
C=CCSc1nnc(-c2ccc(Cl)cc2Cl)o1	159*	7.5*	76	120	33	-22
CCOC(=O)c1c(-c2ccccc2)oc2cc(CN(C)C)c(O)c(CN(C)C)c12	-53	.	111	109	-10	-10
O=C1CC(C2CCCO2)C(=O)N1c1ccccc1 (stereo not drawn)	16	1	99	87	5	5
Clc1ccc(-c2nnc(-c3ccc(Br)o3)o2)c(Cl)c1	43	3.1	86	139*	19	-42
CCN1/C(=C/C(C)=C/c2sc3ccccc3[n+]2CC)Sc2ccccc21	-67	0.11	21	57	96*	45*
Clc1ccc(C2=NNC(=NCC3CCCO3)SC2)cc1 (stereo not drawn)	24	1.9	109	126	-16	-28
CCOC(=O)C1(CCCc2ccccc2)CCN(C(=O)CCn2cncn2)CC1	16	0.71	99	108	4	-10
Nc1ccccc1SCc1cn2ccccc2n1	88	1	95	146*	10	-50
O=C(NCc1cccc(C(F)(F)F)c1)C1CC(c2c(Cl)cccc2Cl)=NO1 (stereo not drawn)	1	1.1	99	94	5	6
O=C1[C@H]2[C@@H](C(=O)N1c1cccc3ccccc13)C1(C(=O)c3ccccc3C1=O)N1CCC[C@@H]21	1	3.4*	95	104	9	-4
Cn1cc2ccc(N)cc2n1	-13	1.3	106	99	1	-1
SMILES	APP 5'UTR act	NF-kB neuron act	STAT3 activator	STAT1 act	STAT3 inh	STAT1 blocker
O=C(CN1CCc2ccccc2C1)NCC(=O)Nc1ccc(F)cc1	0	1	120	103	-12	-5
CC(C)CCn1cnc2c(cnn2-c2ccc(F)cc2)c1=O	18	1.8	99	130*	2	-33
CC(C)c1ccc(NC(=O)COc2ccc(F)cc2C(=O)c2cnn(-c3ccccc3)c2)cc1	96	1.4	147*	140*	-60	-42
CCC(=O)Nc1ccc(NC(=O)c2cccc(OC)c2)nc1	44	1.9	99	129*	5	-31
CCCOC(=O)Nc1c(C)cccc1C(C)C	-8	1.1	87	97	22	1
FC(F)C(F)(F)C(F)(F)C(F)(F)c1cc(-c2ccccc2)n[nH]1	25	5.1*	99	126	7	-27
O=C(Nc1ccc(NC(=O)C2CCCCC2)nc1)c1cccs1	49	1.9	107	132*	-7	-37
CO/N=C(/C)CCS(=O)(=O)c1ccccc1	2	1.1	99	98	4	2
COc1cccc(CC(=O)Nc2nc3ccccc3[nH]2)c1	4	1.3	102	109	2	-13
COc1ccc(CC(=O)Nc2cccc(-c3ccc4nncn4n3)c2)cc1OC	0	1.2	69	87	38	13
CC(C)(C)C(=O)Nc1ccc2oc(-c3cc(F)c(F)cc3Cl)nc2c1	112	4.3*	100	142*	1	-45
Cc1ccc(/C=N/c2sc3c(c2C#N)CCC3)s1	86	1.2	74	150*	35	-55
CN(c1cccc(NC(=O)c2ccc(C(C)(C)C)cc2)c1)S(C)(=O)=O	91	2	94	138*	11	-44
Cc1ccc(-n2nnc(-c3cccnc3Cl)n2)cc1	204*	8.6*	.	126	.	-26
CCOc1cc(S(=O)(=O)NCc2ccccn2)ccc1Cl	.	1.3	90	97	14	4
O=C(Cc1ncc(C(F)(F)F)cc1Cl)NCCc1ccccn1	-6	1.2	100	101	3	-2
COc1cccc(-c2csc(NC(C)=O)n2)c1	62	3.1	94	137*	11	-41
O=C(CSc1nnc(-c2ccc(O)cc2)n1Cc1ccco1)c1cccs1	8	1	88	95	20	5
CC1CN/C(=C\C(=O)c2ccccc2)C(=O)N1 (stereo not drawn)	52	2.9	97	138*	7	-42
Cc1cc(C)c2nc(-n3nc(C)cc3N)cc(C)c2c1	91	1.8	120	143*	-26	-45
CN(C)CCNc1ncnc2c1cnn2-c1ccc(Cl)cc1	92	2.3	105	118	3	-19
COc1ccc(NC(=O)/C=C/c2cc(OC)c(OC)c(OC)c2)cn1	-2	0.95	87	100	22	-1
O=C(N/N=C/C(Br)=C/c1ccccc1)c1n[nH]c2c1CCC2	.	8*	137*	146*	-35	-50
COC(=O)c1ccc(-c2ccc(/C=N/N3C(=O)C4C5C=CC(CC5)C4C3=O)o2)cc1 (stereo not drawn)	58	1.5	108	132*	-6	-37
O=C(NNS(=O)(=O)c1ccccc1)C1CC(c2cccnc2)=NO1 (stereo not drawn)	0	1.1	97	95	6	5
CC1(C)CC(=O)C/C(=N/Nc2nc3ccccc3s2)C1	57	0.61	115	103	-13	-3

Bioassay records: PubChem, several laboratories
